Source: PubChem BioAssay
MsrA inh = bovine MsrA inhibition; purified bovine MsrA, absorbance read-out; 360,000 compounds, 0.75% hits; inhibition, % at 15.5 µM; in the data active = inhibition above about 4.5%;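 note: 0% = vehicle wells with enzyme and 100% = reference inhibitor wells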
NR1D1 modulator = modulates human Rev-erb alpha binding to DNA; 370,000 compounds, 0.79% hits; Rev-erbα–FITC-DNA binding, fluorescence polarization, 90 min; activity, % at 10 µM;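 active = activity above about 14%, limit read from the data; passing the limit was not always enough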;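 note: 0% = DMSO wells with 35 nM protein and 100% = DMSO wells with 750 nM protein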
ARFGAP1 inh = rat ARFGAP1 inhibition | Arfgap1-stimulated ARF1 GTP hydrolysis, GDP FP detection | inhibition, % at 16.5 µM | 360,000 compounds, 0.26% hits;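 active = inhibition above a per-plate limit, mean inhibition of low control wells plus 3 SD, cut at about 25% in these data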;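 note: 0% = DMSO wells with enzyme and 100% = wells lacking Arfgap1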
Target sequence (Q62848 1-136 limits assumed): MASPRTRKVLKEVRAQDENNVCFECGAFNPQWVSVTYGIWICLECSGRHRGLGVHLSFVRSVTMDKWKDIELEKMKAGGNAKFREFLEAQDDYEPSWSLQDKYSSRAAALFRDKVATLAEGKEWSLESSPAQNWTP
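system = rat Arfgap1 catalytic domain, aa 1-136 | technique = FP, GDP Alexa 633 tracer displaced from anti-GDP antibody, 620/688 nm | compound = one concentration, 16.5 µM, DMSO 1.26% | medium = HEPES-based buffer, pH 7.5 | timing = compound-enzyme preincubation 20 min, reaction 120 min, detection 60 min, 25 °C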
sPLA2-III inh = Inhibits HGIII-sPLA2 liposome hydrolysis, primary screen | Q9NZ20 | QFRET BODIPY PC-A2 liposome hydrolysis, fluorescence | inhibition, % at 12.2 µM | 370,000 compounds, 0.56% hits | AID 743126;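 active = inhibition above mean plus 3 SD of compounds lying within the high and low control bounds, cut at about 19% in these data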;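 note: 0% = median of test compound wells and 100% = no enzyme DMSO wells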
Target sequence (Q9NZ20 whole entry, looked up): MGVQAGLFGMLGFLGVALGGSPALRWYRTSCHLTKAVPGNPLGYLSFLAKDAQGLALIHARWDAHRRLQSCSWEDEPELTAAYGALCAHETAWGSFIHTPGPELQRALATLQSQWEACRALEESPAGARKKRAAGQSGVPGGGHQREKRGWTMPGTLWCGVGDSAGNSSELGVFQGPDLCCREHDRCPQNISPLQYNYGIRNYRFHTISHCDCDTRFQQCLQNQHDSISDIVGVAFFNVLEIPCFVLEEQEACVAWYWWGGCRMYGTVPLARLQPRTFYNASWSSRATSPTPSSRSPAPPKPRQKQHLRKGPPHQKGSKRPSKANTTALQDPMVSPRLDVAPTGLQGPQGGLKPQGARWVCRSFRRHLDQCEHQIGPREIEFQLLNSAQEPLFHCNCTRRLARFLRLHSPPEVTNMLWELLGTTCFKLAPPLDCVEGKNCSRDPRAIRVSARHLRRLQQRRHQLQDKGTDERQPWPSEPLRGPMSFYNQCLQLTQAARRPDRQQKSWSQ
ASAP1 inh = blocks human ASAP1-stimulated Arf1 GTP hydrolysis; inhibition, % at 16.5 µM; 360,000 compounds, 0.19% hits; Q9ULH1; AID 624377; GDP FP detection; in the data active = inhibition above about 25%;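 note: 0% = vehicle with enzyme and substrate and 100% = no enzyme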
MsrA act = activators of bovine methionine sulfoxide reductase A | purified bovine MsrA, absorbance read-out | activation, % at 10.6 µM | 360,000 compounds, 0.3% hits | AID 602163; in the data active = activation above about 7.5%;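 note: 0% = vehicle and 100% = reference activator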
Rev-erbA confirm = confirmation of modulators of human Rev-erb alpha DNA binding. shares compounds with NR1D1 modulator. Rev-erb alpha FITC-DNA binding, fluorescence polarization, 90 min. activation, % at 25 µM. 3,000 compounds, 61% hits. AID 1259319;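 active = activation at or above a set limit, or at least 3 SD above the negative control mean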;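 note: 0% = 35 nM protein with DMSO and 100% = 750 nM protein high control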
RORg DNA counter = counter-screen for Rev-erb alpha modulators: RORgamma DNA binding; IC50, µM; 910 compounds, 8% hits; shares compounds with NR1D1 modulator; purified RORgamma protein-FITC-DNA binding, fluorescence polarization;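 active = Compounds whose fitted half-maximal concentration for disrupting protein-DNA binding is below 10 micromolar; the record names Rev-erb in its text, so the target is in doubt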
* marks the source's active call; other numbers are inactive results; i = inactive; . = not tested or not shown. Compounds with a hit are over-represented: about 2.7% of the library has one in this group of screens.

SMILES	MsrA inh	NR1D1 modulator	ARFGAP1 inh	sPLA2-III inh	ASAP1 inh	MsrA act	Rev-erbA confirm	others
Cc1ccc2[nH]c(C)c(/C=C/c3cc[n+](C)cc3)c2c1	0	235*	13	-42	13	-8	182*	RORg DNA counter=>40
OC[C@H]1O[C@@H](Oc2ccc(O)cc2)[C@H](O)[C@@H](O)[C@@H]1O	-1	3	14	-3	3	1	.
O=C(CSc1ncnc2c1oc1ccccc12)Nc1cccc(Cl)c1	0	430*	-4	3	4	0	371*	RORg DNA counter=i
COc1ccc2c(c1)CCCN2C(=O)C1CCCN(S(=O)(=O)c2ccc(C(C)(C)C)cc2)C1 (stereo not drawn)	.	0	.	-3	.	.	.
Cc1ccc(NC(=S)NNC(=O)CSc2nnc(SCc3cccc4ccccc34)s2)cc1	.	2	.	-6	.	.	.
CC(C)c1ccc(S(=O)(=O)c2nnn3c2nc(N2CCCCC2)c2ccccc23)cc1	0	30*	4	-4	-5	-3	29*
COC(=O)c1sc(NC(=O)C(C)C)c(C(=O)OC)c1C	0	22*	0	-1	1	0	5
COC(=O)[C@]12CCCCC=C1N(CCc1ccc(OC)c(OC)c1)C(=O)[C@H](CC(=O)NCCc1ccccc1OC)C2	0	1	5	-13	-7	.	.
C=CCN1C(=O)/C(=C2/Sc3ccc(OC)cc3N2C)SC1=Nc1cccc(O)c1	2	16*	7	5	-6	-3	7
CCOC(=O)c1csc(NC(=O)CSc2nnnn2-c2ccc3c(c2)OCCO3)n1	0	-2	4	-4	7	-8	.
Cc1cc(C(F)(F)F)c2c(N)c(C(=O)Nc3cc(C)on3)sc2n1	0	86*	-10	-1	13	-8	60*	RORg DNA counter=>40
Cc1cc2cc3c(cc2nc1SCC(=O)N1c2ccccc2CC1C)OCO3 (stereo not drawn)	1	7	0	3	5	-5	.
CCc1nnc(NC(=O)CSc2ncnc3c2oc2ccccc23)s1	-1	98*	-4	5	-18	-3	21*
C[C@H]1[C@@H](OC(=O)NCc2ccc(Cl)c(Cl)c2)CC[C@@]23CCCN2C(=O)CCC[C@@H]13	.	2	.	-12	.	.	.
Cc1ccccc1NC(=O)N(C)[C@H]1C[C@H]2c3[nH]c4c(-c5ccc6c(c5)OCO6)cccc4c3CCN2C[C@H]1[C@H](C)O	.	-4	.	0	.	.	.
Cc1ccc(-n2c(SCC(=O)c3ccc(F)cc3)nnc2-c2cccnc2)cc1	.	4	.	-55	.	.	.
CCOC(=O)[C@@]12CCCC3=C1N(CCC3)C(=O)[C@H]2CC(=O)NCCC(C)C	.	5	.	3	.	.	.
COc1ccnc(N2CCN(c3cccc(C(F)(F)F)c3)CC2)c1C#N	0	28*	-2	-2	-5	0	6
COc1ccc2cc(C#N)c(Nc3cccc(F)c3)nc2c1	0	55*	-12	7	13	-7	42*	RORg DNA counter=>40
CCOC(=O)NC[C@@]1(C(=O)OC)CC(=O)N(C)[C@@H]1c1ccccc1	.	1	.	4	.	.	.
O=C(Nc1ccc2c(c1)OCO2)OC1CCC12CCCCC2 (stereo not drawn)	.	0	.	2	.	.	.
CC(=O)c1cc2c(cc1N/C(=N/S(=O)(=O)c1ccccc1)c1ccc(Cl)cc1)OCO2	0	90*	-10	-4	0	-10	48*	RORg DNA counter=>40
Cc1nn(C)c(C)c1NC(=O)CCSc1nc(-c2ccco2)cc(C(F)(F)F)n1	0	2	5	4	-6	0	.
CC(=O)Nc1c2c3c(cccc3n(C)c1=O)C(=O)c1ccccc1-2	3	-3	2	9	-3	-2	.
CSc1ccc(/C=C(\C#N)C(=O)Nc2cccc(C)c2)cc1	0	22*	-1	-34	7	-3	10
SMILES	MsrA inh	NR1D1 modulator	ARFGAP1 inh	sPLA2-III inh	ASAP1 inh	MsrA act	Rev-erbA confirm	others
COCCN=c1scc(-c2ccccc2)n1/N=C/c1c[nH]c2ccccc12	3	7	7	-3	15	-10	.
CC(=O)c1cccc(NC(=O)c2cccc(NC(=O)c3ccco3)c2)c1	3	45*	10	4	13	-1	99*	RORg DNA counter=5.7*
O=C(OCc1cn(Cc2cccc(Cl)c2)nn1)N1CCCC1	.	0	.	1	.	.	.
O=C(Nc1ccc2c(c1)C(=O)N(c1ccccc1)C2=O)c1cccs1	0	20*	4	0	4	-1	-6
COCCn1c(=NC(=O)CCS(=O)(=O)c2ccccc2)sc2cc(C(=O)OC)ccc21	-1	205*	-12	1	-8	0	137*	RORg DNA counter=>40
CCc1cc2cc(C)cc(C)c2nc1SCC(=O)N1CCCC1	1	58*	-11	13	-1	-1	41*	RORg DNA counter=>40
O=c1[nH][nH]c2c1[C@H](C1CCCC1)O[C@H](CCc1ccccc1)C2	1	-1	-4	3	-13	0	.
CC(=O)N1CCc2c1cccc2S(=O)(=O)NC(CC(C)C)C(=O)Nc1ccc(Cl)c(Cl)c1 (stereo not drawn)	.	-4	.	-28	.	.	.
O=C(Nc1ccc(O)c(-c2nc3ccccc3s2)c1)C1=COCCO1	1	494*	-10	-10	20	-3	259*	RORg DNA counter=>40
Cc1cc(C)c2nc(NC(=O)c3ccc(OCC4CCCO4)cc3)sc2c1 (stereo not drawn)	0	12	4	3	8	-5	.
OC(c1cccc(Cl)c1)c1ncc(-c2cccc(C(F)(F)F)c2)[nH]1 (stereo not drawn)	0	-8	4	-11	14	3	.
Cc1cc(N(C)C)cc(C)c1N=Nc1cc[n+]([O-])cc1	-1	27*	3	7	-1	-4	24*
O=S(=O)(c1ccc2nc(N3CCN(c4ccccc4)CC3)ccc2c1)N1CCCCC1	-1	83*	-12	2	-3	-8	56*	RORg DNA counter=>40
CNc1ccc2c3c(cccc13)C(=O)N(C)C2=O	0	382*	-8	-472	-1	0	339*	RORg DNA counter=>40
CCN1C(=O)[C@@H]2[C@@H]3CN(S(=O)(=O)c4ccc(C)cc4)[C@@H](c4ccccc4)[C@@H]3C(=O)C[C@@H]2C1=O	-1	4	-4	-37	0	-3	.
CCC(C)Sc1ccc(-c2nc3ccc(Cl)cn3c2NCc2ccccc2)cc1 (stereo not drawn)	1	26*	1	8	-1	2	15
CS(=O)(=O)c1ccc2nc(NC(=O)c3ccc(Cl)cc3)sc2c1	0	38*	-4	0	10	-4	17
